These results are taken from ChEMBL document CHEMBL4622964, “Designing Dihydrofolate Reductase Inhibitors as X-ray Radiosensitizers to Reverse Radioresistance of Cervical Cancer” (ACS Med Chem Lett, 2020).

By IC50 is commonly meant the point on the concentration scale where inhibition reaches its midpoint.

The subject of series [1] is HeLa. As to the kind of experiment: Antiproliferative activity against human HeLa cells assessed as reduction in cell viability incubated for 12 hrs by MTT assay. The class given is functional, cell-based. The gist of the method:
(§1)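 MTT viability assay in HeLa cancer cells, with the test agent alone (0 Gy) or combined with 4 Gy X-rays. IC50 values are in μM. Sensitivity enhancement ratio = IC50(0 Gy)/IC50(4 Gy).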
Background: Formazan colour is commonly taken as a measure of viable cells.

Series [2] relates to HeLa. As to the kind of experiment: Ratio of IC50 for antiproliferative activity against human HeLa cells assessed as reduction in cell viability incubated for 12 hrs to IC50 for antiproliferative activity against human HeLa cells assessed as reduction in cell viability preincubated for 12 hrs followed by 4 Gy irradiation and measured after 60 hrs by MTT assay. Format: functional. The gist of the method:
as §1

The nature of series [3]: Cytotoxicity against human Ect1 cells assessed as reduction in cell viability by MTT assay. Format: cell-based. In short, it runs like this:
(§2)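 MTT viability assay in Ect1/E6E7 normal ectocervical epithelial cells, with the test agent alone (0 Gy) or combined with 4 Gy X-rays. IC50 values are in μM.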

Series [4] can be described thus: Cytotoxicity against human Ect1 cells assessed as reduction in cell viability in presence of 4 Gy irradiation by MTT assay. The class given is cell-based. Particulars: light or radiation study. In short, it runs like this: as §2
Series [5] in a line: Ratio of IC50 for cytotoxicity against human Ect1 cells assessed as reduction in cell viability by MTT assay to cytotoxicity against human Ect1 cells assessed as reduction in cell viability in presence of 4 Gy irradiation by MTT assay. The class given is cell-based. The note with it: read-out: Ratio IC50. The gist of the method:
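MTT viability assay on Ect1/E6E7 normal ectocervical cells and HeLa cells, with 0 or 4 Gy X-rays. SER = IC50(0 Gy)/IC50(4 Gy) in the same line; safe index SI4 = IC50 Ect1/E6E7 + 4 Gy divided by IC50 HeLa + 4 Gy.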

Series [6] is described as follows: Safety index, ratio of IC50 for cytotoxicity against human Ect1 cells assessed as reduction in cell viability to IC50 for antiproliferative activity against human HeLa cells assessed as reduction in cell viability incubated for 12 hrs by MTT assay. Format: toxicity, cell-based. Particulars: Ect1 cells versus HeLa cells, read-out: Ratio IC50. The gist of the method: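 Safe index SI0 from MTT assay without irradiation: IC50 in Ect1/E6E7 normal ectocervical cells divided by IC50 in HeLa cells.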

Series [7] deals with HeLa. As to the kind of experiment: Induction of cell cycle arrest in human HeLa cells assessed as accumulation at G1 phase at 1 uM after 48 hrs by propidium iodide staining based flow cytometric analysis (reference value: 40.7%). The class given is functional. (In flow cytometry, cells or beads pass a laser one at a time.)
For series [8], the system named is HeLa. As to the kind of experiment: Induction of apoptosis in human HeLa cells assessed as caspase-3 activation at 1 uM using Ac-DEVD-AMC as substrate after 12 hrs in presence of 4 Gy X-ray radiation by fluorescence based assay relative to control. The class given is functional. The gist of the method:
(§3)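 Caspase-3 and caspase-8 activities were measured in HeLa cells after 12 h at 1 μM, without or with 4 Gy X-rays. Mean ± SD of three independent experiments.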

The test system of series [9] is HeLa. The series can be described thus: Induction of apoptosis in human HeLa cells assessed as caspase-8 activation at 1 uM using […] as substrate after 12 hrs in presence of 4 Gy X-ray radiation by fluorescence based assay relative to control. The class given is functional. In short, it runs like this:
as §3

Series [10] relates to HeLa. As to the kind of experiment: Induction of reactive oxygen species generation in human HeLa cells incubated with DHE for 30 mins and measured up to 30 mins in presence of 4 Gy X-ray radiation by fluorescence microscopic analysis. Format: functional, cell-based. The gist of the method:
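HeLa cells pretreated with compound, with or without 4 Gy X-rays, then incubated with dihydroethidium for 30 min; red superoxide-derived fluorescence imaged by fluorescence microscopy, with observation continued over a further 30 min.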

Series [11] concerns HeLa. As to the kind of experiment: Induction of ROS generation in human HeLa cells in presence of 4 Gy X-ray irradiation by DHE fluorescent dye based microplate reader analysis (reference value: 150%). The class given is functional.
Series [12] deals with HeLa. The series can be described thus: Inhibition of cell migration in human HeLa cells assessed as reduction in migration velocity at 1 uM after 24 hrs by phase contrast microscopic analysis. The class given is functional, cell-based. The gist of the method:
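Wound-healing scratch assay on HeLa monolayers, compound with or without 4 Gy X-rays; wound closure recorded by phase-contrast microscopy at set times; migrated cells counted manually; mean ± SD of three independent experiments.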

In series [13] the test system is HeLa. The series can be described thus: Antimigratory activity in human HeLa cells assessed as inhibition of cell migration at 1 uM after 24 hrs in presence of 4 Gy irradiation by wound healing assay (reference value: 35%). Format: functional. The note with it: light or radiation study, read-out: INH. The gist of the method: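 Wound-healing scratch assay in HeLa cells. Cells were treated without or with 4 Gy X-rays, and wound closure was imaged by phase-contrast microscopy at the indicated times. Migrated cells were counted manually. Mean ± SD of three independent experiments.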

The test system of series [14] is HeLa. As to the kind of experiment: Antitumor activity against human HeLa cells xenografted in BALB/c mouse at 4 mg/kg, iv administered for every 3 days for 21 days. The class given is functional, organism-based. The gist of the method:
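Nude mice bearing HeLa tumors; compound by tail-vein injection every 3 days over 21 days at 4 mg/kg, alone or combined with X-rays.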
On the technique in general: A xenograft is tissue or cells of one species grown in another, often human tumour cells in immunodeficient mice.

The nature of series [15]: Toxicity in BALB/c mouse xenografted with human HeLa cells assessed as lung damage at 4 mg/kg, iv administered for every 3 days for 21 days and measured after 24 hrs post last dose by H and E staining based light microscopic analysis. Particulars: in vivo. The class given is organism-based. In short, it runs like this: (§4)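 HeLa-tumor-bearing nude mice dosed at 4 mg/kg iv every 3 days for 21 days, alone or with X-rays; euthanized 24 h after last injection; heart, liver, lungs, kidneys and spleen sectioned and stained with H&E.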

Series [16] is described as follows: Toxicity in BALB/c mouse xenografted with human HeLa cells assessed as kidney damage at 4 mg/kg, iv administered for every 3 days for 21 days and measured after 24 hrs post last dose by H and E staining based light microscopic analysis. Format: organism-based. Particulars: in vivo. The gist of the method: as §4
Series [17] can be described thus: Toxicity in BALB/c mouse xenografted with human HeLa cells assessed as body weight loss at 4 mg/kg, iv administered for every 3 days and measured after 21 days in presence of 4 Gy X-ray irradiation. The class given is organism-based. The note with it: in vivo, 504 h. The gist of the method:
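HeLa-tumor-bearing nude mice given compound at 4 mg/kg by tail-vein injection every 3 days, alone or with X-rays; body weight recorded across 21 days.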

A short description of series [18]: Toxicity in BALB/c mouse xenografted with human HeLa cells assessed as liver damage by measuring effect on ALT level at 4 mg/kg, iv administered every 3 days for 21 days. The class given is organism-based. Particulars: in vivo. In short, it runs like this: (§5)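 HeLa xenograft nude mice dosed at 4 mg/kg iv every 3 days over 21 days, alone or with X-rays; blood collected 24 h after last injection for serum biochemistry: ALT, AST (liver), BUN and uric acid (kidney).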

The nature of series [19]: Toxicity in BALB/c mouse xenografted with human HeLa cells assessed as liver damage by measuring effect on AST level at 4 mg/kg, iv administered every 3 days for 21 days in presence of 4 Gy X-ray irradiation. The class given is organism-based. Particulars: in vivo. In short, it runs like this: as §5
Series [20] in a line: Toxicity in BALB/c mouse xenografted with human HeLa cells assessed as kidney damage by measuring effect on uric acid level at 4 mg/kg, iv administered every 3 days for 21 days in presence of 4 Gy X-ray irradiation. The class given is organism-based. Particulars: in vivo. The gist of the method:
as §5

Series [21] can be described thus: Toxicity in BALB/c mouse xenografted with human HeLa cells assessed as kidney damage by measuring effect on BUN level at 4 mg/kg, iv administered every 3 days for 21 days in presence of 4 Gy X-ray irradiation. The note with it: in vivo. Format: organism-based. The gist of the method:
as §5

The nature of series [22]: Drug uptake in human HeLa cells at 4 uM after 4 hrs by fluorescence based assay. Format: ADME, cell-based.

Structures are written as SMILES. Activity calls are given as the source filed them. No cut-off for these calls is given here.

Regarding `Nc1nc(N)c2nc3c(nc2n1)-c1cccc2cccc-3c12`, the IC50 in the series with HeLa [1] is 2.1 µM; in series [3] it was 6.9 µM; in series [4], 3.1 µM. Further, the “Ratio IC50” value in the series with HeLa [2] is given as 3.3. Besides, the selectivity ratio in series [5] stood at 2.2. In series [6], the selectivity ratio at 12 h amounted to 3.3. The Activity in the series with HeLa [7] was 38.7%; with HeLa [8] it was 150%; with HeLa [9], 129%; in the series on HeLa [11] it was 205%; in [15], “Non-Toxic”; in [16] it was “Non-Toxic”. Further, the Activity result in [17], in series [18], in series [19], in series [20] and in [21] was “Non-Toxic” in each case. The result with HeLa [10] and with HeLa [14] was Active. Besides, the inhibition result with HeLa [12] is “Active”. Moreover, the inhibition at 1 µM in the series with HeLa [13] stood at 81%. Also, the Drug uptake entry in series [22] is “Active”.
